The source made the active and inactive calls. The rule behind the calls is not given here. Bridge positions count the residues as written; N and C are the ends. Peptide text beside a SMILES is read from it.
Legend:
Type in all cases: functional
[1] = target: Amyloid-beta precursor protein (Homo sapiens) (UniProt P05067); assay: Amyloid aggregation property at high concentration over 3 days by thioflavin-T fluorescence assay; settings: time 3.0 day
In short: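 Peptide was dissolved in water at pH 4.2–4.5 or 7.2–7.4, filtered and centrifuged to leave monomers. ThT and NaCl were added to give 1 or 5 mg/mL peptide final. Plates were sealed and read at 37 °C with orbital shaking for 3 days (ex 445 nm/em 490 nm, bottom read). Triplicates, with peptide-free ThT background subtracted; mean and SD were reported.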

[2] = target: Amyloid-beta precursor protein (Homo sapiens) (UniProt P05067); assay: Amyloid aggregation property at high concentration by CD spectroscopy
In short: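 Far-UV CD (185–260 nm, spectra truncated at 195 nm) in a 1.0 mm cuvette. Samples were 200–300 μM peptide with 150 mM NaCl at pH 4.5 or 7.4, kept at 37 °C and shaken at 500 rpm between acquisitions. Each spectrum is the average of 3 scans at 50 nm/min, solvent-subtracted, Savitzky–Golay smoothed, and expressed as mean residue molar ellipticity.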

[3] = target: Amyloid-beta precursor protein (Homo sapiens) (UniProt P05067); assay: Amyloid aggregation property at high concentration by atomic force microscopy analysis
In short: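 AFM in dynamic mode on 10 μL aliquots taken at the endpoint of the agitated aggregation samples: ThT samples (37 °C, pH ~4.5 or ~7.4) after 3 days and CD samples (200–300 μM, 150 mM NaCl) after 2 weeks.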

INS-1E = assay: Induction of insulin secretion in rat INS-1E cells assessed as median fold increase at 20 nM pretreated with glucose for 30 mins followed by KRBH washout for 30 mins and subsequent glucose and compound addition for another 30 mins by ELISA

Sequence of Amyloid-beta precursor protein (Homo sapiens) (P05067 whole entry, the tested form may be a part): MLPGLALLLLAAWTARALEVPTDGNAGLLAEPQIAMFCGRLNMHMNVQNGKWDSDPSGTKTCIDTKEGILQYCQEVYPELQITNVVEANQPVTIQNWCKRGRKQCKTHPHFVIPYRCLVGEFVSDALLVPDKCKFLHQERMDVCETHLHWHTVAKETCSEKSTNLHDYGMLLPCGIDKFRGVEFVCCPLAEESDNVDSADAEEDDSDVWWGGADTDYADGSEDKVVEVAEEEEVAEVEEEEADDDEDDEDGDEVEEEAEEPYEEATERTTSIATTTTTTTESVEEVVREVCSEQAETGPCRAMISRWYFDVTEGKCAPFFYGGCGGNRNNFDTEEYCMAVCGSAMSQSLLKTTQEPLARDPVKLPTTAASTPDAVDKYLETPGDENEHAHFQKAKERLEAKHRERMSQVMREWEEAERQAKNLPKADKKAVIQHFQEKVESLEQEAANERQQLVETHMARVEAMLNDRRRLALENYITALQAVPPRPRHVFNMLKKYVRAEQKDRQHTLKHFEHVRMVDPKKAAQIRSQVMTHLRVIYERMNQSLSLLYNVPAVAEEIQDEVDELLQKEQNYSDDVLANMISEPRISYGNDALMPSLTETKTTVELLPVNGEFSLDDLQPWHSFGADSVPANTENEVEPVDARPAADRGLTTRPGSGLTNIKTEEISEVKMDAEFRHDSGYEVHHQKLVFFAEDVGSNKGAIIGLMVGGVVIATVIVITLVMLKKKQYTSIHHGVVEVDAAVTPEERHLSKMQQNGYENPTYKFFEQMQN

Row | Activity [1] | Activity [2] | Activity [3] | Structure (SMILES) | Activity (INS-1E)
1 | Active | Active | Active | CC[C@H](C)[C@H](NC(=O)[C@H](Cc1ccc(O)cc1)NC(=O)[C@H](CC(C)C)NC(=O)[C@H](CCCNC(=N)N)NC(=O)[C@@H](NC(=O)[C@H](C)NC(=O)[C@H](CCC(=O)O)NC(=O)[C@H](CCC(=O)O)NC(=O)[C@H](CCC(=O)O)NC(=O)[C@H](CCSC)NC(=O)[C@H](CCC(N)=O)NC(=O)[C@H](CCCCN)NC(=O)[C@H](CO)NC(=O)[C@H](CC(C)C)NC(=O)[C@H](CC(=O)O)NC(=O)[C@H](CO)NC(=O)[C@@H](NC(=O)[C@H](Cc1ccccc1)NC(=O)[C@@H](NC(=O)CNC(=O)[C@H](CCC(=O)O)NC(=O)CNC(=O)[C@@H](N)Cc1cnc[nH]1)[C@@H](C)O)[C@@H](C)O)C(C)C)C(=O)N[C@@H](CCC(N)=O)C(=O)N[C@@H](Cc1c[nH]c2ccccc12)C(=O)N[C@@H](CC(C)C)C(=O)N[C@@H](CCCCN)C(=O)N[C@@H](CC(=O)O)C(=O)NCC(=O)NCC(=O)N1CCC[C@H]1C(=O)N[C@@H](CO)C(=O)N[C@@H](CO)C(=O)NCC(=O)N[C@@H](CCCNC(=N)N)C(=O)N1CCC[C@H]1C(=O)N1CCC[C@H]1C(=O)N1CCC[C@H]1C(=O)N[C@@H](CO)C(=O)O | –
2 | – | – | – | CC[C@H](C)[C@@H]1NC(=O)[C@H](Cc2ccc(O)cc2)NC(=O)[C@H](CC(C)C)NC(=O)[C@H](CCCNC(=N)N)NC(=O)[C@H](C(C)C)NC(=O)[C@@H](NC(=O)[C@H](CCC(=O)O)NC(=O)[C@H](CCC(=O)O)NC(=O)[C@H](CCC(=O)O)NC(=O)[C@H](CCSC)NC(=O)[C@H](CCC(N)=O)NC(=O)[C@H](CCCCN)NC(=O)[C@H](CO)NC(=O)[C@H](CC(C)C)NC(=O)[C@H](CC(=O)O)NC(=O)[C@H](CO)NC(=O)[C@@H](NC(=O)[C@H](Cc2ccccc2)NC(=O)[C@@H](NC(=O)CNC(=O)[C@H](CCC(=O)O)NC(=O)CNC(=O)[C@@H](N)Cc2cnc[nH]2)[C@@H](C)O)[C@@H](C)O)CSSC[C@@H](C(=O)O)NC(=O)[C@@H]2CCCN2C(=O)[C@@H]2CCCN2C(=O)[C@@H]2CCCN2C(=O)[C@H](CCCNC(=N)N)NC(=O)CNC(=O)[C@H](CO)NC(=O)[C@H](CO)NC(=O)[C@@H]2CCCN2C(=O)CNC(=O)CNC(=O)[C@H](CC(=O)O)NC(=O)[C@H](CCCCN)NC(=O)[C@H](CC(C)C)NC(=O)[C@H](Cc2c[nH]c3ccccc23)NC(=O)[C@H](CCC(N)=O)NC1=O (H-HGEGTFTSDLSKQMEEECVRLYIQWLKDGGPSSGRPPPC-OH; disulfide 18-39) | inactive
